An excerpt weighted towards active compounds, which were near 1.9% of everything screened.
FAS TE block: FAS thioesterase (human) inhibition. 360,000 compounds, 0.67% hits. recombinant FAS-TE, OMFH fluorogenic substrate, fluorescence endpoint. inhibition, % at 15 µM. AID 602261;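 active = compounds whose normalised, plate-corrected inhibition of enzyme fluorescence in the single-dose primary screen is 50% or more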
ADAM17 inh: ADAM17 inhibition, QFRET primary screen; P78536; inhibition, % at 6.95 µM; 370,000 compounds, 0.83% hits; recombinant ADAM17, EDANS/DABCYL FRET peptide cleavage;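 active = inhibition above the mean of compounds lying between control limits plus 3 SD, set per campaign, cut at about 8.5% in these data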
ADAM10 inh: ADAM10 inhibition, QFRET primary screen; inhibition, % at 7 µM; 370,000 compounds, 0.62% hits; recombinant ADAM10, EDANS/DABCYL FRET peptide cleavage, 3 h;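 active = inhibition above a per-campaign cutoff equal to the mean of compounds falling between control-based bounds plus 3 SD, cut at about 20% in these data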
SENP1 FRET inh: inhibitors of human SENP1 SUMO protease catalytic domain; Q9P0U3; recombinant SENP1 catalytic domain, CyPet-SUMO1-YPet FRET cleavage; 360,000 compounds, 0.21% hits; inhibition, % at 10 µM;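 active = inhibition at least 30% at 10 µM, raw YFP signal under a set limit, fluorescence ratio 0.5 to 1.5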
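system = hSENP1 catalytic domain, recombinant | reagent = SFCypet-SUMO1-SFYpet substrate at 25 nM | doses = one dose per compound, 10 µM, 0.5% DMSO | incubation = enzyme reaction for 50 min at room temperature, dark | measured by = FRET, CFP and YFP emission | controls = no-enzyme low, enzyme-DMSO high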
FAS-TE conf: FAS thioesterase (human) inhibition, confirmation; AID 624325; inhibition, % at 15 µM; shares compounds with FAS TE block; 2,300 compounds, 45% hits; recombinant FAS-TE, OMFH fluorogenic substrate, fluorescence;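 active = compounds inhibiting the enzyme by at least 50% at 15 µM in any one of the replicates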
Of the large screens only hits and unclear results are named; the others gave an inactive call (follow-up assays come after a bar, where shown).

CCOc1ccc(-n2c(SCC(=O)Nc3ccc(S(=O)(=O)Nc4nccs4)cc3)nnc2-c2ccncc2)cc1	none (no result: FAS TE block, SENP1 FRET inh)
COc1ccc(C2=Nn3c(nnc3-c3ccccc3F)SC2)cc1OC1CCOC1 (configuration not stated)	none
N#C/C(=C\c1ccc(Cl)c([N+](=O)[O-])c1)c1ccccn1	none
CCN1C(=O)[C@H]2[C@@H](c3ccc(-c4ccc(C(C)=O)cc4)c(OC)c3)N[C@@](Cc3ccccc3)(C(=O)OC)[C@H]2C1=O	FAS TE block 65 | FAS-TE conf inactive
COc1ccc(C(=O)N/C(=C\c2cn(S(=O)(=O)N(C)C)c3ccccc23)C(=O)NC(C)C)cc1	FAS TE block 65 | FAS-TE conf inactive
COc1ccc(CNC(=O)O[C@H]2CC[C@@]34CCCN3C(=O)CCC[C@H]4C2)cc1	none (no result: FAS TE block, SENP1 FRET inh)
CC1CCN(S(=O)(=O)c2ccc3c(c2)c(=O)c(C(=O)NCc2ccco2)cn3C)CC1	FAS TE block 71.0 | FAS-TE conf 80.2
N#CC1=C(N)Oc2cc(N)ccc2C1c1cccnc1 (configuration not stated)	none
CCN(CC)CCN(C(=O)c1ccc(S(=O)(=O)N2CCCCC2)cc1)c1nc2cc3c(cc2s1)OCO3	FAS TE block 53 (no result: ADAM17 inh, ADAM10 inh) | FAS-TE conf inactive
Nc1ccc2c(c1)C(=O)c1ccc(Cl)cc1-2	none
Cn1cc(C(=O)NCC2COc3ccccc3O2)c(=O)c2cc(S(=O)(=O)N3CCCCC3)ccc21 (configuration not stated)	FAS TE block 53.3 | FAS-TE conf inactive
Cc1ccccc1S(=O)(=O)N1CCCc2nc(C)c(C)cc21	none (no result: FAS TE block, SENP1 FRET inh)
Cc1ccc(NC(=O)Cc2cccc(OC(F)F)c2)c(S(=O)(=O)N2CCOCC2)c1	none (no result: FAS TE block, SENP1 FRET inh)
CCOC(=O)C1CCN(C(=O)c2ccc3c(=O)n4nc(Nc5cc(C)ccc5C)sc4nc3c2)CC1	FAS TE block 55 | FAS-TE conf inactive
CSc1nc2nc3c(cn2n1)C(=O)CC(c1ccccc1)C3 (configuration not stated)	none
Cc1nn(-c2cc(N3CCCCC3)ccc2[N+](=O)[O-])c(=O)c2ccccc12	none
COc1cc(S(=O)(=O)Nc2ccc(C)cc2)ccc1N=Cc1c(C)[nH]n(-c2ccccc2)c1=O	FAS TE block 55 | FAS-TE conf inactive
Cc1nn(-c2ccccc2)c(Cl)c1/C=N/NC(N)=O	none
Cc1ccc(Nc2c(-c3ccc(N(C)C)cc3)nc3ncccn23)cc1	none
Cc1ccc(SC2=C(Sc3ccc(C)cc3)C(=O)c3ccccc3C2=O)cc1	FAS TE block 70.4 | FAS-TE conf inactive
CC(C)Cn1c(O)c(N=NC(=O)c2cccc(S(=O)(=O)N3CCCCC3)c2)c2ccccc21	FAS TE block 58 | FAS-TE conf inactive
COC(=O)N1C(=O)[C@](Cc2ccccc2)(c2ccccc2)N1C(=O)OC	FAS TE block 62.8 | FAS-TE conf 75.3
Cc1nc2ccc(C(=O)N3CCN(C(=O)OCc4ccccc4)CC3)cc2n1C1CCCC1	none (no result: FAS TE block, SENP1 FRET inh)
CCN1CCCCC(NC(=O)c2cccc(C(F)(F)F)c2)C1=O (configuration not stated)	none (no result: FAS TE block, SENP1 FRET inh)
C[C@]12C(=O)N(c3cccc(F)c3)C(=O)N1[C@H]1c3ccccc3OC[C@@H]1[C@H]2c1ccccc1	FAS TE block 68.4 | FAS-TE conf inactive
NC(=O)NC(Cc1ccccc1)C(=O)Nc1ccc(S(N)(=O)=O)cc1 (configuration not stated)	none
Cc1nc2scc(-c3ccc(Cl)cc3)c2c(=O)o1	FAS TE block 70.2 | FAS-TE conf 65.4
Clc1ccccc1C=NNc1ccccn1	none
CC(C)(C)c1ccc(OC(=O)Nc2ccc(O)c(C(=O)O)c2)cc1	FAS TE block 50 | FAS-TE conf 63
Cc1ccc(Cn2c(C)nc3ccc([N+](=O)[O-])cc3c2=O)cc1	FAS TE block 75 | FAS-TE conf 59
COC(=O)c1cn(-c2ccc(-c3noc4c3C(=O)N(CC(=O)N3CCOCC3)CC4)cc2)nn1	none (no result: FAS TE block, SENP1 FRET inh)
CCCC(C)c1nnc(NC(=O)c2cc(C(=O)OC)cc([N+](=O)[O-])c2)s1 (configuration not stated)	FAS TE block 55 | FAS-TE conf 58
O=C(C(=O)N1CCC(CNC(=O)c2sc3ccccc3c2Cl)CC1)c1cccs1	none (no result: FAS TE block, SENP1 FRET inh)
COc1ccc(C(=O)N/C(=C\c2cn(S(=O)(=O)N(C)C)c3ccccc23)C(=O)N2CCOCC2)cc1	FAS TE block 82 | FAS-TE conf 71
Cc1nc2ccc([N+](=O)[O-])cc2c(=O)n1Cc1ccc(Br)cc1	FAS TE block 93 | FAS-TE conf 63
Cn1c(=O)c2[nH]c(SCC(=O)N3CCN(c4cccc(C(F)(F)F)c4)CC3)nc2n(C)c1=O	none (no result: FAS TE block, SENP1 FRET inh)
C[C@@H](NC(=O)C[C@H]1CC[C@H]2[C@@H](COc3ccc(NC(=O)Nc4ccccc4)cc3C(=O)N2C)O1)c1ccccc1	none (no result: FAS TE block, SENP1 FRET inh)
CCN(c1ccccc1)S(=O)(=O)c1cccc(C(=O)OCc2nc3sc(C)c(C)c3c(=O)[nH]2)c1	FAS TE block 51.6 | FAS-TE conf inactive
Cc1cc(S(=O)(=O)c2ccc(Cl)cc2)nc(S(=O)(=O)c2ccc(Cl)cc2)c1C#N	FAS TE block 69 | FAS-TE conf 72
COc1ccc(-n2cc(COC(=O)NCCc3c[nH]c4ccccc34)nn2)cc1	none (no result: FAS TE block, SENP1 FRET inh)
Cc1c(C(=O)Nc2ccc(Cl)cc2)c2ccccn2c1C(=O)c1ccc([N+](=O)[O-])cc1	FAS TE block 71 | FAS-TE conf inactive
O=S(=O)(c1ccc(SCc2ccc(Cl)cc2)nc1)N1CCCC1	FAS TE block 54.1 | FAS-TE conf inactive
CCCOc1ccc(NC(=O)CC2C(=O)N(CC)C(=S)N2Cc2cccs2)cc1 (configuration not stated)	FAS TE block 59 | FAS-TE conf 65
COC(=O)[C@]12C[C@H](CC(=O)NCCCN3CCCC3=O)C(=O)N(Cc3cccc4ccccc34)C1=C[C@H](C(C)(C)C)O[C@@H]2C	none (no result: FAS TE block, SENP1 FRET inh)
Cc1nn(-c2ccccc2)c(N2CCCC2)c1/C=N/NC(=O)c1cc(-c2cccs2)nc2ccccc12	FAS TE block 80 | FAS-TE conf inactive
CCCN1CCS(=O)(=O)N(Cc2cn(Cc3ccc(F)cc3)nn2)C(C(=O)OC)C1 (configuration not stated)	none (no result: FAS TE block, SENP1 FRET inh)
COc1cc2c(cc1OC)C(c1ccccc1)N(C(=O)c1ccccc1)CC2 (configuration not stated)	none
